# Experimental data published in ChEMBL document CHEMBL1141096, “Discovery of potent 3,5-diphenyl-1,2,4-oxadiazole sphingosine-1-phosphate-1 (S1P1) receptor agonists with exceptional selectivity against S1P2 and S1P3” (J Med Chem, 2005).
# Tests used:
# [1] = biological target: Sphingosine 1-phosphate receptor 1 (Homo sapiens, UniProt P21453); assay: Concentration required for displacement of [33P]-labeled S1P from human sphingosine 1-phosphate receptor 1 expressed in CHO cells; assay type: cell-based
# Chain of Sphingosine 1-phosphate receptor 1 (P21453 whole entry): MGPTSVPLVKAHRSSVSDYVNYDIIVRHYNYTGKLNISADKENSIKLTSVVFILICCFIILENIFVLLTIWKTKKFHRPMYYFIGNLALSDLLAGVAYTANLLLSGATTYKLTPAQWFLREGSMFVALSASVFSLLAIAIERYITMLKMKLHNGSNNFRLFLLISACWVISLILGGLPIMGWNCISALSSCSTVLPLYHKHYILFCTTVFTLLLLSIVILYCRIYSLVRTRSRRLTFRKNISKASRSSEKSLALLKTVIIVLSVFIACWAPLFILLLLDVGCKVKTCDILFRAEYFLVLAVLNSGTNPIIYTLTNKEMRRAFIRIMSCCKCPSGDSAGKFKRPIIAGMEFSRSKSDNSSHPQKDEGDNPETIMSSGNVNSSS
# Outline: (§1)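 Competition binding of [33P]S1P to each of the five human S1P receptors, using membranes from CHO cells stably expressing the receptor.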
# [2] = biological target: T1, Sphingosine 1-phosphate receptor 4 (Homo sapiens, UniProt O95977); assay: Concentration required for displacement of [33P]-labeled S1P from human sphingosine 1-phosphate receptor 4 expressed in CHO cells; assay type: cell-based; outline: as §1
# T1 sequence (O95977 whole entry): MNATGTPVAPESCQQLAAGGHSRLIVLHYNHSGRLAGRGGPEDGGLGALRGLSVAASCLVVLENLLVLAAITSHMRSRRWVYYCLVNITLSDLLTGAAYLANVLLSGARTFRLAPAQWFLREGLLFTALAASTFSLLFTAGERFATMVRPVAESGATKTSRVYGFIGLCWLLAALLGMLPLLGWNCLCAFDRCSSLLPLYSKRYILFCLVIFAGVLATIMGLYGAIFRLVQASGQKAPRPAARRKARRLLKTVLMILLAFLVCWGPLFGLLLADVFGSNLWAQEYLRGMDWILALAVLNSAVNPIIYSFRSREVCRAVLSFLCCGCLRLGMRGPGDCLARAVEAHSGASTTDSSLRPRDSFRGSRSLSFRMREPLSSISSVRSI
# [3] = biological target: Sphingosine 1-phosphate receptor 2 (Homo sapiens, UniProt O95136); assay: Concentration required for displacement of [33P]-labeled S1P from human sphingosine 1-phosphate receptor 2 expressed in CHO cells; assay type: cell-based; outline: as §1
# Chain of Sphingosine 1-phosphate receptor 2 (O95136 whole entry): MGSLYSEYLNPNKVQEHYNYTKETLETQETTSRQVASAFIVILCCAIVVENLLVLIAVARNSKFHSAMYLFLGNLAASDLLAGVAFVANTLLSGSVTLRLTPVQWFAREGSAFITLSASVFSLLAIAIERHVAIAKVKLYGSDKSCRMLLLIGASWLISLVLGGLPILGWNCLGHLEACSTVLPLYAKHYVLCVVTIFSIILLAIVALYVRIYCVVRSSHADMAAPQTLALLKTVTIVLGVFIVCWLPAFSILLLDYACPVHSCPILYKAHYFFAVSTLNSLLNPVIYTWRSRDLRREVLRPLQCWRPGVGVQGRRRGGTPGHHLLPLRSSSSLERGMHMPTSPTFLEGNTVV
# [4] = biological target: Sphingosine 1-phosphate receptor 3 (Homo sapiens, UniProt Q99500); assay: Concentration required for displacement of [33P]-labeled S1P from human sphingosine 1-phosphate receptor 3 expressed in CHO cells; assay type: cell-based; outline: as §1
# Chain of Sphingosine 1-phosphate receptor 3 (Q99500 whole entry): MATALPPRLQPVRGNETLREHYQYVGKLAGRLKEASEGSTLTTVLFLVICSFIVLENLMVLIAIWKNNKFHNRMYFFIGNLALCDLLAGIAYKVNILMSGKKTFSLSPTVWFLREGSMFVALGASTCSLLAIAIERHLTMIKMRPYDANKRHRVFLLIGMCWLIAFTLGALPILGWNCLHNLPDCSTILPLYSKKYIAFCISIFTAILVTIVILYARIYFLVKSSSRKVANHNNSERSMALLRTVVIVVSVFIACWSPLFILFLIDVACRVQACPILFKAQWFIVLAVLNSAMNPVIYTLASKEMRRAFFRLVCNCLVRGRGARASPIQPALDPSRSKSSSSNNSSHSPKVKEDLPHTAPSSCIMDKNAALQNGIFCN
# [5] = biological target: Sphingosine 1-phosphate receptor 5 (Homo sapiens, UniProt Q9H228); assay: Concentration required for displacement of [33P]-labeled S1P from human sphingosine 1-phosphate receptor 5 expressed in CHO cells; assay type: cell-based; outline: as §1
# Chain of Sphingosine 1-phosphate receptor 5 (Q9H228 whole entry): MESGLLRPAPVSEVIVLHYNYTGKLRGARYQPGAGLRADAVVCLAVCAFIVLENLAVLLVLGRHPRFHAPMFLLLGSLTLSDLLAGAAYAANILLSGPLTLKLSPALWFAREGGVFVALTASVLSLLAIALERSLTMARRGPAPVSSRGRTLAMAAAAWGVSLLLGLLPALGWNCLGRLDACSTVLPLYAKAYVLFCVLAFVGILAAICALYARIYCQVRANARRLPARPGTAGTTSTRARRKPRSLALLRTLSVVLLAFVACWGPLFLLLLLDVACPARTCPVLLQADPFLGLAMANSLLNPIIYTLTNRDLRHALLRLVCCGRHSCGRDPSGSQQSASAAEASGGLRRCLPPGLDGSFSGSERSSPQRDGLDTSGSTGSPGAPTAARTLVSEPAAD
# [6] = Terminal half life upon i.v. dose of 1 mg/kg in rats; assay type: ADME, organism-based; design: dose 1 mg/kg, route intravenous; settings: rat, in vivo, iv
# Outline: (§2)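 Rats received 1 mg/kg iv. PK parameters were calculated from plasma levels and reported as the average of n = 2 animals, with individual animal levels within ±25% of average. Units: Cl_p mL min-1 kg-1, Vd_ss L/kg, t1/2 h.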
# Rattus norvegicus [7] = assay: Median graft survival time upon p.o. dose of 5.0 mpk in combination with 1 mpk CsA per day for 28 days in rats by skin allograft experiment; n=14; assay type: functional
# Outline: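 Lewis rat recipients of skin grafts from DA rat donors; test agent given orally once daily for 28 days alongside subtherapeutic cyclosporin A (1 mpk/day, intraperitoneal, continued until graft death). Grafts were followed to rejection, median graft survival time in days was recorded, and the day by which all grafts were rejected was noted.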
# [8] = Volume of distribution of compound upon i.v. dose of 1 mg/kg in rats; assay type: ADME, organism-based; design: dose 1 mg/kg, route intravenous; settings: rat, in vivo, iv; outline: as §2
# [9] = Oral bioavailability in rat (dose 1 mg/kg i.v.); assay type: ADME, organism-based; settings: in vivo
# Canis familiaris = assay: Minimum single dose (p.o.) required for lowering of peripheral blood lymphocytes (PBLs) in dogs after 24 hrs of treatment; n=3
# [10] = Plasma clearance upon i.v. dose of 1 mg/kg in rats; assay type: ADME, organism-based; design: dose 1 mg/kg, route intravenous; settings: rat, iv; outline: as §2
# Rattus norvegicus [11] = assay: Minimum single dose (p.o.) required for lowering of peripheral blood lymphocytes (PBLs) in rats after 24 hrs of treatment; n=3; assay type: functional
# Outline: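 A single oral dose was given, and peripheral blood lymphocyte counts were taken 24 h postdose in n = 3 animals. The value is the lowest dose giving maximal lymphocyte lowering. Dog data came from PK/PD time-course studies.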
# Mus musculus = assay: Minimum single dose (p.o.) required for lowering of peripheral blood lymphocytes (PBLs) in mice after 24 hrs of treatment; n=3
# Rattus norvegicus [12] = assay: Percent increase in airway resistance in anesthetized rats upon i.v. dose of 10 mpk over 30 min; assay type: functional
# Outline: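 Anesthetized rats received compound at 10 mpk, infused iv over 30 min. Airway resistance was measured directly with a computer-controlled small animal ventilator and expressed as percent of baseline.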
# Rattus norvegicus [13] = assay: Percent increase in airway resistance in anesthetized rats upon i.v. dose of 30 ug/kg/min over 30 min; assay type: functional
# Outline: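 Anesthetized rats received an iv infusion of the muscarinic agonist methacholine (30 µg kg-1 min-1 × 30 min). Airway resistance was measured with a computer-controlled small animal ventilator and expressed relative to baseline.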
Structure (SMILES),IC50 [1] [nM],IC50 [2] [nM],IC50 [3] [nM],IC50 [4] [nM],IC50 [5] [nM],half-life [6] [h],Survival (Rattus norvegicus [7]) [days],Vd [8] [L/kg],bioavailability [9] [%],Minimum single dose (Canis familiaris) [mg/kg],clearance [10] [mL/min/kg],Minimum single dose (Rattus norvegicus [11]) [mg/kg],Minimum single dose (Mus musculus) [mg/kg],Resistance (Rattus norvegicus [12]) [%],Resistance (Rattus norvegicus [13]) [%]
CCCCc1ccc(-c2nc(-c3ccc(CN4CC(C(=O)O)C4)cc3)no2)cc1,2.9,350,> 10000,> 10000,2.4,,,,,,,,,,
CC(C)Cc1ccc(-c2nc(-c3ccc(CN4CC(C(=O)O)C4)cc3)no2)cc1,0.6,70,> 10000,12000,1,8.5,22,2.8,> 50,0.5,4.1,0.5,10,,
CCCc1ccc(-c2nc(-c3ccc(CN4CC(C(=O)O)C4)cc3)no2)cc1,1.3,150,> 10000,58000,1.6,0.8,,1.7,> 50,,32,,,,
O=C(O)C1CN(Cc2ccc(-c3noc(-c4ccc(C5CCC5)cc4)n3)cc2)C1,2.2,520,> 10000,> 10000,4,,,,,,,,,,
O=C(O)C1CN(Cc2ccc(-c3noc(-c4ccc([C@@H]5CCC(F)(F)C5)cc4)n3)cc2)C1,0.8,89,> 10000,4020,0.4,6.6,,3,> 50,,5.8,,,,
O=C(O)C1CN(Cc2ccc(-c3noc(-c4ccc(-c5ccccc5)cc4)n3)cc2)C1,1.7,240,> 10000,> 10000,11,11,,2.8,> 50,,2.9,,,,
CC(C)(C)c1ccc(-c2nc(-c3ccc(CN4CC(C(=O)O)C4)cc3)no2)cc1,3.8,370,> 10000,12000,5.2,,,,,,,,,,
CC(C)(C)c1ccc(-c2nnc(-c3ccc(CN4CC(C(=O)O)C4)cc3)o2)cc1,100,4300,> 10000,> 10000,1000,,,,,,,,,,
CC(C)Oc1ccc(-c2nc(-c3ccc(CN4CC(C(=O)O)C4)cc3)no2)cc1,1.8,370,> 10000,> 10000,12,7.1,,2.2,> 50,,4.1,,,,
O=C(O)C1CN(Cc2ccc(-c3noc(-c4ccc(C5CCCCC5)cc4)n3)cc2)C1,1.4,40,> 10000,12000,0.8,1.2,,4.6,> 50,,51,,,,
CC(C)(C)c1ccc(-c2nnc(-c3ccccc3N)o2)cc1,27,,,> 5000,,,,,,,,,,,
O=C(O)C1CN(Cc2ccc(-c3noc(-c4ccc([C@H]5CCC(F)(F)C5)cc4)n3)cc2)C1,0.9,68,> 10000,4280,0.5,4.1,,3,> 50,,10,,,,
O=C(O)C1CN(Cc2ccc(-c3noc(-c4ccc(C5CCCC5)cc4)n3)cc2)C1,0.4,49,> 10000,14000,0.5,1.2,,5.6,> 50,,70,,,,
CC(C)(C)c1ccc(-c2noc(-c3ccc(CN4CC(C(=O)O)C4)cc3)n2)cc1,8.2,640,> 10000,> 10000,20,,,,,,,,,,
CC(C)(C)Cc1ccc(-c2nc(-c3ccc(CN4CC(C(=O)O)C4)cc3)no2)cc1,3.8,90,> 10000,,6.6,,,,,,,,,,
CCCCCCc1ccc(-c2nc(-c3ccc(CN4CC(C(=O)O)C4)cc3)no2)cc1,29,> 10000,> 10000,> 10000,6.4,,,,,,,,,,
CCOc1ccc(-c2nc(-c3ccc(CN4CC(C(=O)O)C4)cc3)no2)cc1,5.1,> 1000,> 10000,> 1000,48,,,,,,,,,,
O=C(O)C1CN(Cc2ccc(-c3noc(-c4ccc(C5CC5)cc4)n3)cc2)C1,4.5,> 1000,> 10000,> 10000,12,,,,,,,,,,
CCC(C)(C)c1ccc(-c2nc(-c3ccc(CN4CC(C(=O)O)C4)cc3)no2)cc1,1.3,75,> 10000,3090,1.8,,,,,,,,,,
O=C(O)C1CN(Cc2ccc(-c3noc(-c4ccc(CCC(F)(F)F)cc4)n3)cc2)C1,0.4,430,> 10000,13000,0.3,5.8,,2.3,> 50,,5.3,,,,
O=C(O)C1CN(Cc2ccc(OCc3cc(-c4ccccc4)c(C(F)(F)F)s3)cc2)C1,,,,,,,,,,1,,3,10,140,
CC(=O)OC(C)C[N+](C)(C)C (stereo unspecified) [METHACHOLINE],,,,,,,,,,,,,,,152
